The test system of experiment [1] is Enterobacter cloacae. The experiment in a line: Reversal of antibacterial activity by the compound, expressed as agar disc zone size with LL-DAP (0.19 ug/disc). The class given is functional.
Experiment [2] deals with Enterobacter cloacae. The experiment in a line: Reversal of antibacterial activity by the compound, expressed as agar disc zone size with L-Ala-LL-DAP (6.5 ug/disc). The class given is functional.
A further experiment deals with Serratia marcescens. Kind of experiment: Compound was tested in vitro for antibacterial activity against Serratia marcescens ATCC 13880 strain. The class given is functional. Summed up: (§1)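 Inocula grown on agar slants or in liquid M9 or Davis-Mingoli minimal medium for 7–16 h at 37 °C. Peptides dissolved in 50 mM potassium phosphate, pH 7.4, serially diluted 2- or 10-fold in the same buffer, filter-sterilized.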

Experiment [3] deals with Enterobacter cloacae. The experiment in a line: Reversal of antibacterial activity by the compound, expressed as agar disc zone size with LL-DAP (0.0 ug/disc). The class given is functional.
The next experiment relates to Providencia rettgeri. Kind of experiment: Compound was tested in vitro for antibacterial activity against Providencia rettgeri AAB-137 strain. The class given is functional. The procedure, abridged:
as §1

Experiment [4] relates to Enterobacter cloacae. Kind of experiment: Compound was tested in vitro for antibacterial activity against Enterobacter cloacae P99 strain. The class given is functional. Summed up: as §1
Experiment [5] in a line: Compound was tested in vitro for antibacterial activity against Citrobacter sp 2404 strain. The class given is functional. Summed up: as §1
In a further experiment the test system is Escherichia coli. Kind of experiment: Compound was tested in vitro for antibacterial activity against Escherichia coli CB64 strain. The class given is functional. Summed up:
as §1

Experiment [6] concerns Enterobacter cloacae. The experiment in a line: Reversal of antibacterial activity by the compound, expressed as agar disc zone size with L-Ala-LL-DAP (0.0 ug/disc). The class given is functional.
In experiment [7] the test system is Enterobacter cloacae. The experiment in a line: Reversal of antibacterial activity by the compound, expressed as agar disc zone size with L-Ala-LL-DAP (26 ug/disc); No zone. The class given is functional, organism-based.
Experiment [8] deals with Enterobacter cloacae. Kind of experiment: Reversal of antibacterial activity by the compound, expressed as agar disc zone size with LL-DAP (0.76 ug/disc); No zone. The class given is functional, organism-based.
Another experiment has as its system Klebsiella pneumoniae. The experiment in a line: Compound was tested in vitro for antibacterial activity against Klebsiella pneumoniae 4200 strain. The class given is functional. Summed up:
as §1

Experiment [9] has as its system Enterobacter cloacae. Kind of experiment: Reversal of antibacterial activity by the compound, expressed as agar disc zone size with LL-DAP (0.38 ug/disc); No zone. The class given is functional, organism-based.
The subject of another experiment is Salmonella enteritidis. The experiment in a line: Compound was tested in vitro for antibacterial activity against Salmonella enteritidis E497 strain. The settings on record: Salmonella enterica.
Another experiment concerns Pseudomonas aeruginosa. Kind of experiment: Compound was tested in vitro for antibacterial activity against Pseudomonas aeruginosa 647 strain. The class given is functional. Summed up: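 Broth microdilution MIC. Inocula were pre-grown on agar slants or in M9 or Davis-Mingoli minimal medium for 7–16 h at 37 °C. Peptides were dissolved in 50 mM potassium phosphate, pH 7.4, serially diluted 2- or 10-fold, and filter-sterilised. Wells held 10^5 cfu/mL in M-9 broth with thiamine and lysine, read after 16 h at 37 °C.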

SMILES strings stand for the structures. Values after ≈ are worked out from the molar mass of the structure shown. Values joined by “and” are separate entries in the source; they are usually repeats but may differ in a detail not shown here. Equal entries are not always repeated.

In general, MIC refers to the least concentration at which growth counts as inhibited.

Consider `C[C@H](N)C(=O)N[C@@H](C)C(=O)N[C@@H](CCCCC(=O)O)C(=O)O`, for which the Zone size in the experiment with Enterobacter cloacae [1] is 17 mm and 21 mm; in the experiment with Enterobacter cloacae [2], 9 mm and 15 mm; in the experiment with Enterobacter cloacae [3], 25 mm; with Enterobacter cloacae [6], 25 mm; in the experiment on Enterobacter cloacae [7], “No zone”; in the experiment on Enterobacter cloacae [8], “No zone”. Further, in the experiment on Enterobacter cloacae [9], the Zone size entry is “No zone”. Moreover, the MIC in the experiment on Serratia marcescens is 16 µg/mL (≈ 50.4 µM); in the experiment on Providencia rettgeri it was 125 µg/mL (≈ 394 µM); against Enterobacter cloacae [4] it was 63 µg/mL (≈ 199 µM); in [5], 250 µg/mL (≈ 788 µM); in the experiment with Escherichia coli it was 31 µg/mL (≈ 97.7 µM); in the experiment on Klebsiella pneumoniae, 1000 µg/mL (≈ 3150 µM). The MIC with Salmonella enteritidis worked out at 2 µg/mL (≈ 6.3 µM).

Regarding `NC(CCCCC(=O)O)C(=O)O` (centres undefined), the MIC against Serratia marcescens is above 1000 µg/mL; with Pseudomonas aeruginosa, above 1000 µg/mL; in the experiment with Enterobacter cloacae [4], above 1000 µg/mL; in experiment [5] it was above 1000 µg/mL; with Escherichia coli, above 1000 µg/mL; against Klebsiella pneumoniae, 500 µg/mL (≈ 2850 µM). In the experiment with Salmonella enteritidis, this molecule yielded an MIC above 1000 µg/mL.

`O=C(O)CCCC[C@H](NC(=O)[C@@H]1CCCN1)C(=O)O`: the MIC against Serratia marcescens is above 1000 µg/mL; against Providencia rettgeri, 250 µg/mL (≈ 918 µM); in the experiment with Enterobacter cloacae [4] it was 250 µg/mL (≈ 918 µM); in experiment [5], 250 µg/mL (≈ 918 µM); in the experiment with Escherichia coli, 500 µg/mL (≈ 1840 µM); against Klebsiella pneumoniae, 63 µg/mL (≈ 231 µM). This molecule also showed an MIC against Salmonella enteritidis above 1000 µg/mL.

For the molecule `N[C@@H](CCCCC(=O)O)C(=O)N1CCC[C@H]1C(=O)O`, the MIC was above 1000 µg/mL in the experiment with Serratia marcescens; 4 µg/mL (≈ 14.7 µM) against Providencia rettgeri; 8 µg/mL (≈ 29.4 µM) against Enterobacter cloacae [4]; above 1000 µg/mL in experiment [5]; above 1000 µg/mL in the experiment on Escherichia coli; 16 µg/mL (≈ 58.8 µM) with Klebsiella pneumoniae. This molecule also returned an MIC in the experiment with Salmonella enteritidis above 1000 µg/mL.

`C[C@H](N)C(=O)N[C@@H](CCCCC(=O)O)C(=O)O`: the MIC against Serratia marcescens is 8 µg/mL (≈ 32.5 µM); in the experiment with Pseudomonas aeruginosa, 1000 µg/mL (≈ 4060 µM); in the experiment with Providencia rettgeri it was 4 µg/mL (≈ 16.2 µM); with Enterobacter cloacae [4], 4 µg/mL (≈ 16.2 µM); in experiment [5], 8 µg/mL (≈ 32.5 µM); in the experiment on Escherichia coli, 16 µg/mL (≈ 65 µM). Also, the MIC with Klebsiella pneumoniae and against Salmonella enteritidis was 16 µg/mL (≈ 65 µM) each time.

Take `C[C@H](NC(=O)[C@@H](N)CCCCC(=O)O)C(=O)O`: the MIC in the experiment on Serratia marcescens is 2 µg/mL (≈ 8.12 µM); in the experiment with Pseudomonas aeruginosa it was above 1000 µg/mL; against Providencia rettgeri it was below 1 µg/mL; in the experiment with Enterobacter cloacae [4], 4 µg/mL (≈ 16.2 µM); in [5], 2 µg/mL (≈ 8.12 µM); against Escherichia coli, 2 µg/mL (≈ 8.12 µM). Further, the MIC in the experiment on Klebsiella pneumoniae and in the experiment on Salmonella enteritidis was 8 µg/mL (≈ 32.5 µM) throughout.

Take `CC(N)C(=O)NCCP(=O)(O)O` (centres undefined) [ALAFOSALIN]: the MIC in the experiment with Serratia marcescens was 1.6 µg/mL (≈ 8.16 µM); in the experiment on Pseudomonas aeruginosa, above 100 µg/mL; in the experiment with Providencia rettgeri it was above 100 µg/mL; in the experiment on Enterobacter cloacae [4] it was 100 µg/mL (≈ 510 µM); in experiment [5], 25 µg/mL (≈ 127 µM); in the experiment with Escherichia coli, below 0.1 µg/mL. The MIC with Klebsiella pneumoniae came out at 1.6 µg/mL (≈ 8.16 µM); in the experiment on Salmonella enteritidis, 50 µg/mL (≈ 255 µM).

These data come from ChEMBL document CHEMBL1123511, “Peptides of 2-aminopimelic acid: antibacterial agents that inhibit diaminopimelic acid biosynthesis” (1986).
